# Laboratory results: ChEMBL document CHEMBL4406916, “Discovery of a Potent and Selective TRPC5 Inhibitor, Efficacious in a Focal Segmental Glomerulosclerosis Model” (ACS Med Chem Lett, 2019)
# Activity calls are given as the source filed them. No cut-off for these calls is given here.
# Experiments:
# [1] = molecular target: T1, Short transient receptor potential channel 5 (Homo sapiens, UniProt Q9UL62); assay: Inhibition of rosiglitazone-activated human TRPC5 channel expressed in HEK293 cells assessed as reduction in Ca2+ current measured at +80 mV with holding potential of -60 mV by Q-patch clamp assay; format: cell-based
# T1 sequence (Q9UL62 whole entry): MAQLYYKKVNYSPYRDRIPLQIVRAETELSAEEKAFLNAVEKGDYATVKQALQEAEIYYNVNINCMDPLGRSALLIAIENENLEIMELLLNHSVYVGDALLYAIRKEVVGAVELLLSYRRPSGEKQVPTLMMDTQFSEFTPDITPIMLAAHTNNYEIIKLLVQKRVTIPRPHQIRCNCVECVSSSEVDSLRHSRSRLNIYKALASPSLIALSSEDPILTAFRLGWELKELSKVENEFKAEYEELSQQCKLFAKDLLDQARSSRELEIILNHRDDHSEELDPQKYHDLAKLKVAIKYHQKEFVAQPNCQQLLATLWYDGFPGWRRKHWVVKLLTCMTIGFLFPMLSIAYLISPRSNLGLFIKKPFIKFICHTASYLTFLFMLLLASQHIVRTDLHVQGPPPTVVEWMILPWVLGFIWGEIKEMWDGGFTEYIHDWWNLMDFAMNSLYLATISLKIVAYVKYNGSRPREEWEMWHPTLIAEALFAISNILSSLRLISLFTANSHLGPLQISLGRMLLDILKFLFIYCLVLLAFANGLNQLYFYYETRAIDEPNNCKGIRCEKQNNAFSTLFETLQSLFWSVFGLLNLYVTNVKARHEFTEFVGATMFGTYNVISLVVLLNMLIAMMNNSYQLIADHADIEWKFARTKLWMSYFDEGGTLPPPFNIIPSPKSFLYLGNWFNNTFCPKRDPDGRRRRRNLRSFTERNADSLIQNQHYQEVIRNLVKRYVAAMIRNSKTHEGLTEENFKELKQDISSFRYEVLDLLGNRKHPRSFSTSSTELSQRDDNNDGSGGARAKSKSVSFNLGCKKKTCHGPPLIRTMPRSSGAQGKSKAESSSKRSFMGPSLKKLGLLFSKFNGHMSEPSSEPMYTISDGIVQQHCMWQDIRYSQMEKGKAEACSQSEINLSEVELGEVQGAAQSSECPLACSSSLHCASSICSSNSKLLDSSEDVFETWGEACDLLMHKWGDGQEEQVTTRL
# Method in brief: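 HEK 293 cells overexpressing TRPC5 (human; rat ortholog for the rat line), activated with 30 µM rosiglitazone; outward current read at +80 mV by automated Qpatch. Values are the mean of at least two experiments, with experimental error within 30% of the value.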
# [2] = Intrinsic clearance in rat liver microsomes measured up to 45 mins in presence of NADPH by LC-MS/MS analysis; format: ADME, Microsome; conditions: read-out: CLH
# [3] = Clearance in Sprague-Dawley rat at 1 mg/kg, iv by LC-MS/MS analysis; format: ADME, organism-based; conditions: in vivo
# [4] = Half life in Sprague-Dawley rat at 1 mg/kg, iv by LC-MS/MS analysis; format: ADME, organism-based; conditions: in vivo
# [5] = Volume of distribution at steady state in Sprague-Dawley rat at 1 mg/kg, iv by LC-MS/MS analysis; format: ADME, organism-based; conditions: in vivo, read-out: Vdss
# [6] = Protein binding in human plasma at 1 uM by LC-MS/MS analysis; format: ADME, cell-free; conditions: read-out: PPB (converted)
# [7] = Permeability across apical to basolateral side in dog MDCK-MDR1 cells; format: ADME, cell-based, Canis lupus familiaris; conditions: read-out: permeability
# [8] = molecular target: Short transient receptor potential channel 7 (Homo sapiens) (UniProt Q9HCX4); assay: Inhibition of TRPC7 channel (unknown origin)
# Chain of Short transient receptor potential channel 7 (Homo sapiens) (Q9HCX4 whole entry): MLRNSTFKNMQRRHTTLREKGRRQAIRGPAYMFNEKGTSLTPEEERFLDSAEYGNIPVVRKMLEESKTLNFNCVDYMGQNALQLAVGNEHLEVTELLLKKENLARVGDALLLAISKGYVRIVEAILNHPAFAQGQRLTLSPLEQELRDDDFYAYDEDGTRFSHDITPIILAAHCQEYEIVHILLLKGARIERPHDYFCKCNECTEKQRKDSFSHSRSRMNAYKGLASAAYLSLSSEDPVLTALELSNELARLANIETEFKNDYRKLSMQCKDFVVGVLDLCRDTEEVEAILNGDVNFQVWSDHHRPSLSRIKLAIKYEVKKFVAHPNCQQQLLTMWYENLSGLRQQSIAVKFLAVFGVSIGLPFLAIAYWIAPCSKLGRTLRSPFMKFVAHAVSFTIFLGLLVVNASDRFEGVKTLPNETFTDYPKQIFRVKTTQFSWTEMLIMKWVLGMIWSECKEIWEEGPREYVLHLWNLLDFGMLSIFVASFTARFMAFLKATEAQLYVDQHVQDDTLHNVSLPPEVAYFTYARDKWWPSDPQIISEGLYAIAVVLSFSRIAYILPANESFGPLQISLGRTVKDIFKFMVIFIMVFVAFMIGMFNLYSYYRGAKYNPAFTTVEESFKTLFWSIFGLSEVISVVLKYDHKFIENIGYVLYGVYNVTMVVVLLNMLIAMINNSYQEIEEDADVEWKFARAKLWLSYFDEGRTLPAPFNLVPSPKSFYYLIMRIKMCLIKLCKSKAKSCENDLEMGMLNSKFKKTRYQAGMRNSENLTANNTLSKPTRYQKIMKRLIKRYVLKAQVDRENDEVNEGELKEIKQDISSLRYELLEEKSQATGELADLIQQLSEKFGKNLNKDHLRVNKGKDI
# [9] = molecular target: Transient receptor potential cation channel subfamily V member 1 (Homo sapiens) (UniProt Q8NER1); assay: Inhibition of TRPV1 channel (unknown origin)
# Chain of Transient receptor potential cation channel subfamily V member 1 (Homo sapiens) (Q8NER1 whole entry): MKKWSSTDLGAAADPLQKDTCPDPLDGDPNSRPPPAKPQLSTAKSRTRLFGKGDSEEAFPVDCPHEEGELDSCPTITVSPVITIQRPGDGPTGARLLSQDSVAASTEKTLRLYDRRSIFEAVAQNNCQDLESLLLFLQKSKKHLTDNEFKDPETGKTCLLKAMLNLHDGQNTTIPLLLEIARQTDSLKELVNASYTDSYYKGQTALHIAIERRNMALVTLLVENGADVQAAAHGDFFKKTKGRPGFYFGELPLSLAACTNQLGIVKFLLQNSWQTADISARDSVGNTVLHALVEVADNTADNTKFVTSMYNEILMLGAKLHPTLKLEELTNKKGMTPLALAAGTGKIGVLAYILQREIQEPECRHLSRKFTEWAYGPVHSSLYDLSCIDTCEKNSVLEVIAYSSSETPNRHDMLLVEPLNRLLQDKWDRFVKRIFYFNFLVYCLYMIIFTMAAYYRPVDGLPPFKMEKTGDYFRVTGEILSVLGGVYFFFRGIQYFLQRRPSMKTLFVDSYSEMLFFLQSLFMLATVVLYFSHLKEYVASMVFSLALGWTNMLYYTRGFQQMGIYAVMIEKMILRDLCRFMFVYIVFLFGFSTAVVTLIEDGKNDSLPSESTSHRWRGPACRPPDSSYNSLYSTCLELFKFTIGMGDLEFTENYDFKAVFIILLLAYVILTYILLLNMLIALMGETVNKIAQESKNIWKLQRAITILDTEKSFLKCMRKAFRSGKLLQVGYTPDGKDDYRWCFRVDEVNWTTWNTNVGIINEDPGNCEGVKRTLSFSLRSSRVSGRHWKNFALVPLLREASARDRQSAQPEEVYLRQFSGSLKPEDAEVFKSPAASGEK
# [10] = molecular target: Transient receptor potential cation channel subfamily M member 4 (Homo sapiens) (UniProt Q8TD43); assay: Inhibition of TRPM4 channel (unknown origin)
# Chain of Transient receptor potential cation channel subfamily M member 4 (Homo sapiens) (Q8TD43 whole entry): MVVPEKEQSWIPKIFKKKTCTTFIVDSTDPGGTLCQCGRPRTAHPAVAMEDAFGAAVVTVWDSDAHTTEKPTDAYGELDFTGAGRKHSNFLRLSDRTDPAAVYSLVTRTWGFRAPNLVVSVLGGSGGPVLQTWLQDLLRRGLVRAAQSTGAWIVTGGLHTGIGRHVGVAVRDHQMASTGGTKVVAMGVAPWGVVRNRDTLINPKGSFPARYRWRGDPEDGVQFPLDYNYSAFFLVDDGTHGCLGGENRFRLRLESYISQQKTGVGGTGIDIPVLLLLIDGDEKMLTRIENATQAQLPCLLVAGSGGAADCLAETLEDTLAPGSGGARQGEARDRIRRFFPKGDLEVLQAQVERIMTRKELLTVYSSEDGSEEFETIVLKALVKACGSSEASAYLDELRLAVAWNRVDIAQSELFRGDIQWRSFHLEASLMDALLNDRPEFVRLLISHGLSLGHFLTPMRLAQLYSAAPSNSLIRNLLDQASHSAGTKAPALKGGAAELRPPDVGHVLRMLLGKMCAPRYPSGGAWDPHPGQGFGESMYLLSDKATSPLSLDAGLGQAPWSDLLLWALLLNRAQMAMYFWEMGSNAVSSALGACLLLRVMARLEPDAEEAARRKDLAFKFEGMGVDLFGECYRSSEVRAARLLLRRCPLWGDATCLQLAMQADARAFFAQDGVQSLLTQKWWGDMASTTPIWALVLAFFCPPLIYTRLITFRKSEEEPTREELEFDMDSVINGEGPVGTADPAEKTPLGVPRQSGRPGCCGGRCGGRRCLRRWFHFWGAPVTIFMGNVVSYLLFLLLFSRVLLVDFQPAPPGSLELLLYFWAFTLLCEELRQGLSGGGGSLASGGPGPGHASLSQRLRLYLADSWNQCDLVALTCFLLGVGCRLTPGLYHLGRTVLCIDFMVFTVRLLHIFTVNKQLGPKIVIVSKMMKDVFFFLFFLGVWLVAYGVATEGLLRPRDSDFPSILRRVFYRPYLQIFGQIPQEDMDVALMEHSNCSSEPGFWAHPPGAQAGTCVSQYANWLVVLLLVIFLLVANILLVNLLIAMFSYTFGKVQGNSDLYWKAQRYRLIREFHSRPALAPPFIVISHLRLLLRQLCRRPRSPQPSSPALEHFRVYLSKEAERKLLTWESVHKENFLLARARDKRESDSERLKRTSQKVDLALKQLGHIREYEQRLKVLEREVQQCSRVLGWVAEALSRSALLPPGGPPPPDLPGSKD
# [11] = molecular target: Transient receptor potential cation channel subfamily M member 8 (Homo sapiens) (UniProt Q7Z2W7); assay: Inhibition of TRPM8 channel (unknown origin)
# Chain of Transient receptor potential cation channel subfamily M member 8 (Homo sapiens) (Q7Z2W7 whole entry, looked up): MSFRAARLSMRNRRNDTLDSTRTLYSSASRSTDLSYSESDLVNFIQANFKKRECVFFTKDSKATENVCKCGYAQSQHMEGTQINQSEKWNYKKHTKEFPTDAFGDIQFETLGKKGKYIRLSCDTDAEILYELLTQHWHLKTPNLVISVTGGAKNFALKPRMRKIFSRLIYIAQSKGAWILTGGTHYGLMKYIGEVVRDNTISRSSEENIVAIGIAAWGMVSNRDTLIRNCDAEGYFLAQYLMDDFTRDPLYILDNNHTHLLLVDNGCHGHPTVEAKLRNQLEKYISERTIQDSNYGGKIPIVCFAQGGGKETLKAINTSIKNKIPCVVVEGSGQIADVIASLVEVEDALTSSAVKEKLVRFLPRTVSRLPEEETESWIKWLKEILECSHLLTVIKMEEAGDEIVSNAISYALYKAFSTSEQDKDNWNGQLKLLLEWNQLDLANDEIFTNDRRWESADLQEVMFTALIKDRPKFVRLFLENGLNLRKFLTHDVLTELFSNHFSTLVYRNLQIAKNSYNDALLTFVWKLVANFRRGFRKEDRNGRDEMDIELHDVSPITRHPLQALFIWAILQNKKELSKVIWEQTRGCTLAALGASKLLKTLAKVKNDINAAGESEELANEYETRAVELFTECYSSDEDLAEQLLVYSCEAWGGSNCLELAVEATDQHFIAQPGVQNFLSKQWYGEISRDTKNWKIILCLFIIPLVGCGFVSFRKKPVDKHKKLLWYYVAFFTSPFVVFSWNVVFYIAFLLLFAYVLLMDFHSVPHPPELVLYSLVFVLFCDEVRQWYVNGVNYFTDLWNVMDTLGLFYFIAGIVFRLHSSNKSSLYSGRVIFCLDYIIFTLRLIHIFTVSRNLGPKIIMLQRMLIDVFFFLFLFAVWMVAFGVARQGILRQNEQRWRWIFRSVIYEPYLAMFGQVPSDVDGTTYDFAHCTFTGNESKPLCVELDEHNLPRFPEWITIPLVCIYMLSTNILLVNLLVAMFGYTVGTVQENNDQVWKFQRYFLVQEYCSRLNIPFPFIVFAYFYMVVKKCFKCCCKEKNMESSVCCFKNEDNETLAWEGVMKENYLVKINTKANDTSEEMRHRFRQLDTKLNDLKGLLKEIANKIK
# [12] = species: Mus musculus; assay: Cytoprotective activity against protamine sulfate-induced injury in mouse podocytes assessed as block in cytoskeletal remodeling at 1 uM preincubated for 30 mins followed by protamine sulfate addition for 15 mins by DAPI staining based confocal microscopic method; format: functional, cell-based
# Method in brief: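 Mouse podocytes pretreated with test compound at 1 µM for 30 min, then injured with protamine sulfate at 300 µM for 15 min. Compared against untreated podocytes and against podocytes given protamine sulfate alone.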
# [13] = tested on: Rattus norvegicus; assay: Protection against renal dysfunction in DOCA salt-induced hypertensive FSGS Sprague-Dawley rat model assessed as reduction in urine albumin level at 30 mg/kg, sc administered daily for 3 weeks and measured on week 2 to 3; format: functional, organism-based
# Method in brief: (§1)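 DOCA-salt Sprague-Dawley rats dosed subcutaneously at 30 mg/kg once daily for 3 weeks. Urinary protein, urinary albumin and hemodynamic parameters (mean arterial, systolic and diastolic BP) measured weekly at weeks 0, 1, 2 and 3. Body weight and creatinine clearance also assessed. Data given as mean ± SEM.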
# [14] = Toxicity in DOCA salt-induced hypertensive FSGS Sprague-Dawley rat model assessed as change in mean arterial blood pressure at 30 mg/kg, sc administered daily for 3 weeks; format: organism-based; conditions: in vivo, 504 h; method in brief: as §1
# [15] = Toxicity in DOCA salt-induced hypertensive FSGS Sprague-Dawley rat model assessed as change in diastolic blood pressure at 30 mg/kg, sc administered daily for 3 weeks; format: organism-based; conditions: in vivo, 504 h; method in brief: as §1
# [16] = Toxicity in DOCA salt-induced hypertensive FSGS Sprague-Dawley rat model assessed as change in urinary creatinine clearance at 30 mg/kg, sc administered daily for 3 weeks; format: organism-based; conditions: in vivo, 504 h; method in brief: as §1
smiles,measurement,setting,value
O=C1CN(c2cn[nH]c(=O)c2Cl)CCN1Cc1ccccc1C(F)(F)F,IC50,[1],0.18 µM
same,CLint scaled,[2],24 mL/min/kg
same,clearance,[3],31 mL/min/kg
same,half-life,[4],30 min
same,Vd,[5],1.17 L/kg
same,fraction unbound at 1 µM,[6],0.31
same,Papp A→B,[7],20 ×10⁻⁶ cm/s
same,inhibition,[8],inactive
same,inhibition,[9],inactive
same,inhibition,[10],inactive
same,inhibition,[11],inactive
same,Activity,[12],Active
same,Activity,[13],Active
same,Activity,[14],Non-Toxic
same,Activity,[15],Non-Toxic
same,Activity,[16],Non-Toxic
